From ChEMBL document CHEMBL4130351, “Novel pyrazolopyrimidines: Synthesis, in vitro cytotoxic activity and mechanistic investigation” (Eur J Med Chem, 2017) come the findings set out here.

Structures are written as SMILES.

By IC50 is commonly meant the point on the concentration scale where inhibition reaches its midpoint.

In assay [1] the test system is MCF7. Put plainly: Cytotoxicity against human MCF7 cells assessed as reduction in cell viability after 72 hrs by MTT assay. It counts as functional, cell-based. Conditions: MCF7, 72 h. An outline of the steps:
(§1)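 MCF-7 and HepG2 cells in exponential growth were trypsinized and seeded at 1000–2000 cells/well, then incubated 24 h at 37 °C. Compound exposure was 72 h at 0.1, 10, 100 and 1000 μM. Cells took up 5% MTT for 2 h, and formazan was dissolved in acidified isopropanol for 30 min at room temperature. A570 was read, viability expressed as % of control, and IC50 obtained by curve fitting.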
(In general: Tetrazolium assays rely on reduction of a dye to a coloured formazan, in cell work by metabolically active cells.)

Assay [2] deals with HepG2. Put plainly: Cytotoxicity against human HepG2 cells assessed as reduction in cell viability after 72 hrs by MTT assay. It counts as functional, cell-based. Conditions: HepG2, 72 h. Put shortly:
as §1

In assay [3] the test system is MCF7. Put plainly: Induction of apoptosis in human MCF7 cells at 1.4 uM after 24 hrs by Annexin V/propidium iodide double staining-based flow cytometry (reference value: 0.62%). It counts as functional. An outline of the steps:
(§2)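 MCF-7 exposed at 1.4 μM or HepG2 at 0.4 μM for 24 or 48 h. Cells were collected in PBS, fixed in ice-cold 70% ethanol, washed, then resuspended in PI staining solution containing 0.1 mg/mL RNase plus PE-Annexin V. Staining was 10 min in the dark at 37 °C, followed by FACSCalibur flow cytometry.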

Assay [4] concerns MCF7. In words: Induction of apoptosis in human MCF7 cells at 1.4 uM after 48 hrs by Annexin V/propidium iodide double staining-based flow cytometry (reference value: 0.62%). It counts as functional. Put shortly:
as §2
For orientation: In flow cytometry, cells or beads pass a laser one at a time.

Assay [5] concerns MCF7. In words: Cell cycle arrest in human MCF7 cells assessed as accumulation at G0/G1 phase at 1.4 uM after 24 hrs by propidium iodide staining-based flow cytometry (reference value: 71.70%). It counts as functional.
Assay [6] concerns MCF7. In words: Cell cycle arrest in human MCF7 cells assessed as accumulation at G0/G1 phase at 1.4 uM after 48 hrs by propidium iodide staining-based flow cytometry (reference value: 71.70%). It counts as functional.
Assay [7] deals with MCF7. Put plainly: Cell cycle arrest in human MCF7 cells assessed as accumulation at S phase at 1.4 uM after 24 hrs by propidium iodide staining-based flow cytometry (reference value: 22.45%). It counts as functional.
Assay [8] relates to MCF7. In words: Cell cycle arrest in human MCF7 cells assessed as accumulation at S phase at 1.4 uM after 48 hrs by propidium iodide staining-based flow cytometry (reference value: 22.45%). It counts as functional.
For assay [9], the system named is MCF7. In words: Cell cycle arrest in human MCF7 cells assessed as accumulation at G2/M phase at 1.4 uM after 24 hrs by propidium iodide staining-based flow cytometry (reference value: 5.23%). It counts as functional.
Assay [10] concerns MCF7. In words: Cell cycle arrest in human MCF7 cells assessed as accumulation at G2/M phase at 1.4 uM after 48 hrs by propidium iodide staining-based flow cytometry (reference value: 5.23%). It counts as functional.
Assay [11] has as its system MCF7. Put plainly: Induction of apoptosis in human MCF7 cells assessed as viable cells at 1.4 uM after 24 hrs by Annexin V/propidium iodide double staining-based flow cytometry (reference value: 99.38 %). It counts as functional. As to conditions: MCF7, 24 h, read-out: Activity. Put shortly:
as §2

The test system of assay [12] is MCF7. In words: Induction of apoptosis in human MCF7 cells assessed as early apoptotic cells at 1.4 uM after 24 hrs by Annexin V/propidium iodide double staining-based flow cytometry (reference value: 0.39 %). It counts as functional. Put shortly:
as §2

Assay [13] has as its system MCF7. In words: Induction of apoptosis in human MCF7 cells assessed as late apoptotic cells at 1.4 uM after 24 hrs by Annexin V/propidium iodide double staining-based flow cytometry (reference value: 0.18 %). It counts as functional. An outline of the steps:
as §2

For assay [14], the system named is MCF7. Put plainly: Induction of apoptosis in human MCF7 cells assessed as necrotic cells at 1.4 uM after 24 hrs by Annexin V/propidium iodide double staining-based flow cytometry (reference value: 0.05 %). It counts as functional. Put shortly: as §2
The subject of assay [15] is MCF7. Put plainly: Induction of apoptosis in human MCF7 cells assessed as viable cells at 1.4 uM after 48 hrs by Annexin V/propidium iodide double staining-based flow cytometry (reference value: 99.38 %). Conditions: MCF7, 48 h, read-out: Activity. It counts as functional. Put shortly:
as §2

For assay [16], the system named is MCF7. Put plainly: Induction of apoptosis in human MCF7 cells assessed as early apoptotic cells at 1.4 uM after 48 hrs by Annexin V/propidium iodide double staining-based flow cytometry (reference value: 0.39 %). It counts as functional. Put shortly: as §2
Assay [17] has as its system MCF7. In words: Induction of apoptosis in human MCF7 cells assessed as late apoptotic cells at 1.4 uM after 48 hrs by Annexin V/propidium iodide double staining-based flow cytometry (reference value: 0.18 %). It counts as functional. An outline of the steps: as §2
For assay [18], the system named is MCF7. Put plainly: Induction of apoptosis in human MCF7 cells assessed as necrotic cells at 1.4 uM after 48 hrs by Annexin V/propidium iodide double staining-based flow cytometry (reference value: 0.05 %). It counts as functional. An outline of the steps:
as §2

The test system of assay [19] is MCF7. Put plainly: Induction of apoptosis in human MCF7 cells assessed as caspase-3 activation at 1.4 uM after 10 mins by ELISA relative to control. It counts as functional. Put shortly:
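MCF-7 treated at 1.4 μM or HepG2 at 0.4 μM. Cells were trypsinized, rinsed in PBS, pelleted (105–106 cells) and resuspended in 1 mL PBS. Lysis was by three freeze/thaw cycles, followed by a 1500×g spin for 10 min at 2–8 °C. Active caspase-3 (cleaved at Asp175/Ser176) in the lysate was quantified by sandwich ELISA with an anti-rabbit HRP step, read at 450 nm, in pg/mL against control.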
On the technique in general: In an ELISA, binding on a coated surface is turned into a signal by an enzyme label.

Take `NC(=O)c1cnn(-c2ccc(S(N)(=O)=O)cc2)c1N`: the IC50 in [1] and in [2] was over 100 µM throughout.
Turning to `NS(=O)(=O)c1ccc(-n2ncc3c(=O)[nH]c(-c4ccc(F)cc4)nc32)cc1`, the figures for the IC50 in [1] and in assay [2] were 38 µM and 2.66 µM, respectively.
Regarding `COc1ccc(-c2nc3c(cnn3-c3ccc(S(N)(=O)=O)cc3)c(=O)[nH]2)cc1`, the IC50 in assay [1] is 1.4 µM; in assay [2], over 100 µM. Further, the Activity worked out at 7.38% in assay [3]; 11.61% in assay [4]; 64.7% in assay [5]; 72.3% in assay [6]; 27.92% in [7]; 16.09% in assay [8]. In addition, the Activity in assay [9] turned out to be 0%; in [10] it was 0%; in assay [12] it was 4.39%; in [13], 2.58%; in assay [14], 0.41%; in assay [16], 6.49%. Also, the Activity is 3.64% in assay [17] and 1.48% in assay [18]. Besides, the viability at 1.4 µM in [11] was determined as 72.6%; in assay [15], 88.4%. Further, in assay [19], the “fold change (FC)” value stood at 32.
Turning to `N#Cc1cnn(-c2ccc(S(N)(=O)=O)cc2)c1N`, the IC50 in [1] and in [2] was over 100 µM in each case.
Consider `Nc1ncnc2c1cnn2-c1ccc(S(N)(=O)=O)cc1`, for which the IC50 in assay [1] was found to be 40.7 µM; in assay [2], 95.5 µM.
As for `NS(=O)(=O)c1ccc(-n2ncc3c(=O)[nH]c(-c4ccccc4)nc32)cc1`, the results for the concentration for half-maximal inhibition (IC50) in assay [1] and in [2] were over 100 µM and 77.6 µM, respectively.
